Assay results from ChEMBL document CHEMBL5724801, “EUbOPEN Chemogenomics Library - Multiplex” (2024).
Values joined by “and” are separate entries in the source; they are usually repeats but may differ in a detail not shown here. Equal entries are not always repeated.

Test system: Fibroblast
Assay: Multiplex assay against human fibroblast
Type: toxicity, cell-based
Outline: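 Four dyes were applied at seeding to live cells: Hoechst33342, BioTracker Green Microtubule Cytoskeleton Dye, MitoTracker Red and Annexin V Alexa Fluor 680. Imaging after compound addition used a CQ1 microscope at 37°C and 5% CO2. CellPathfinder machine-learning gating then sorted cells into Hoechst high-intensity objects or normal cells, normal cells into healthy, pyknosed or fragmented nuclei, and pyknosed cells into mitotic or apoptotic, with tubulin, mitochondrial-mass and membrane-permeability phenotypes given as per cents of healthy-nucleus cells.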

[1] = 12 h, 1 µM, compound concentration 1 uM
[2] = 12 h, 10 µM, compound concentration 10 uM
[3] = 24 h, 1 µM, compound concentration 1 uM
[4] = 24 h, 10 µM, compound concentration 10 uM
[5] = 48 h, 1 µM, compound concentration 1 uM
[6] = 48 h, 10 µM, compound concentration 10 uM

CC(C)(C)c1ccc(S(=O)(=O)Nc2ccc(Cl)cc2C(=O)c2cc[n+]([O-])cc2)cc1 [VERCIRNON]
Population Apoptotic (%) [1]: 63% and 50% | Population Fragmented Nuclei (%) [1]: 19% and 27% | Population Healthy Nuclei (%) [1]: 65% and 46% | Population Hoechst High Intensity Objects (%) [1]: 2% and 7% | Population Membrane Permeable-Phenotype (%) [1]: 1% and 6% | Population Mitochondria Different-Phenotype (%) [1]: 3% and 1% | Population Mitotic Cells (%) [1]: 36% and 50% | Population Normal (%) [1]: 97% and 92% | Population Pyknosed Nuclei (%) [1]: 15% and 25% | Population Tubulin-Different-Phenotype (%) [1]: 20% and 41% | Total Cell Count [1]: 148 and 152 | Population Apoptotic (%) [2]: 59% and 48% | Population Fragmented Nuclei (%) [2]: 14% and 30% | Population Healthy Nuclei (%) [2]: 64% and 44% | Population Hoechst High Intensity Objects (%) [2]: 3% and 5% | Population Membrane Permeable-Phenotype (%) [2]: 3% and 8% | Population Mitochondria Different-Phenotype (%) [2]: 1% and 10% | Population Mitotic Cells (%) [2]: 40% and 51% | Population Normal (%) [2]: 96% and 94% | Population Pyknosed Nuclei (%) [2]: 21% and 25% | Population Tubulin-Different-Phenotype (%) [2]: 46% and 66% | Total Cell Count [2]: 107 and 114 | Population Apoptotic (%) [3]: 55% and 54% | Population Fragmented Nuclei (%) [3]: 23% and 25% | Population Healthy Nuclei (%) [3]: 62% and 57% | Population Hoechst High Intensity Objects (%) [3]: 0% and 7% | Population Membrane Permeable-Phenotype (%) [3]: 4% and 7% | Population Mitochondria Different-Phenotype (%) [3]: 1% | Population Mitotic Cells (%) [3]: 45% | Population Normal (%) [3]: 99% and 92% | Population Pyknosed Nuclei (%) [3]: 14% and 16% | Population Tubulin-Different-Phenotype (%) [3]: 27% and 40% | Total Cell Count [3]: 141 and 142 | Population Apoptotic (%) [4]: 66% and 41% | Population Fragmented Nuclei (%) [4]: 16% and 32% | Population Healthy Nuclei (%) [4]: 66% and 42% | Population Hoechst High Intensity Objects (%) [4]: 1% and 0% | Population Mitochondria Different-Phenotype (%) [4]: 2% and 9% | Population Mitotic Cells (%) [4]: 33% and 58% | Population Normal (%) [4]: 98% and 99% | Population Pyknosed Nuclei (%) [4]: 16% and 24% | Population Tubulin-Different-Phenotype (%) [4]: 40% and 82% | Total Cell Count [4]: 114 and 120 | Population Apoptotic (%) [5]: 61% and 62% | Population Fragmented Nuclei (%) [5]: 29% and 32% | Population Healthy Nuclei (%) [5]: 58% and 55% | Population Hoechst High Intensity Objects (%) [5]: 1% and 6% | Population Membrane Permeable-Phenotype (%) [5]: 1% and 6% | Population Mitochondria Different-Phenotype (%) [5]: 1% and 9% | Population Mitotic Cells (%) [5]: 38% and 37% | Population Normal (%) [5]: 98% and 93% | Population Pyknosed Nuclei (%) [5]: 12% and 11% | Population Tubulin-Different-Phenotype (%) [5]: 25% and 37% | Total Cell Count [5]: 151 and 145 | Population Apoptotic (%) [6]: 62% and 46% | Population Fragmented Nuclei (%) [6]: 22% and 42% | Population Healthy Nuclei (%) [6]: 64% and 46% | Population Hoechst High Intensity Objects (%) [6]: 2% and 4% | Population Mitochondria Different-Phenotype (%) [6]: 0% and 12% | Population Mitotic Cells (%) [6]: 37% and 53% | Population Normal (%) [6]: 97% and 95% | Population Pyknosed Nuclei (%) [6]: 13% and 11% | Population Tubulin-Different-Phenotype (%) [6]: 38% and 72% | Total Cell Count [6]: 120 and 122

O=C(O)Cc1ccccc1Nc1c(Cl)cccc1Cl [DICLOFENAC]
Population Apoptotic (%) [1]: 43% and 33% | Population Fragmented Nuclei (%) [1]: 14% and 25% | Population Healthy Nuclei (%) [1]: 67% and 49% | Population Hoechst High Intensity Objects (%) [1]: 0% and 2% | Population Membrane Permeable-Phenotype (%) [1]: 1% and 7% | Population Mitochondria Different-Phenotype (%) [1]: 6% | Population Mitotic Cells (%) [1]: 56% and 66% | Population Normal (%) [1]: 99% and 97% | Population Pyknosed Nuclei (%) [1]: 17% and 25% | Population Tubulin-Different-Phenotype (%) [1]: 25% and 49% | Population Apoptotic (%) [2]: 32% and 38% | Population Fragmented Nuclei (%) [2]: 14% and 36% | Population Healthy Nuclei (%) [2]: 68% and 46% | Population Hoechst High Intensity Objects (%) [2]: 0% and 6% | Population Membrane Permeable-Phenotype (%) [2]: 0% and 16% | Population Mitochondria Different-Phenotype (%) [2]: 5% and 8% | Population Mitotic Cells (%) [2]: 68% and 61% | Population Normal (%) [2]: 99% and 93% | Population Pyknosed Nuclei (%) [2]: 17% | Population Tubulin-Different-Phenotype (%) [2]: 24% and 54% | Population Apoptotic (%) [3]: 52% and 35% | Population Fragmented Nuclei (%) [3]: 15% and 28% | Population Healthy Nuclei (%) [3]: 66% and 49% | Population Hoechst High Intensity Objects (%) [3]: 2% and 3% | Population Membrane Permeable-Phenotype (%) [3]: 0% and 12% | Population Mitochondria Different-Phenotype (%) [3]: 4% and 6% | Population Mitotic Cells (%) [3]: 47% and 64% | Population Normal (%) [3]: 97% and 96% | Population Pyknosed Nuclei (%) [3]: 17% and 21% | Population Tubulin-Different-Phenotype (%) [3]: 29% and 50% | Population Apoptotic (%) [4]: 30% and 50% | Population Fragmented Nuclei (%) [4]: 16% and 31% | Population Healthy Nuclei (%) [4]: 68% and 50% | Population Hoechst High Intensity Objects (%) [4]: 5% and 2% | Population Membrane Permeable-Phenotype (%) [4]: 0% and 8% | Population Mitochondria Different-Phenotype (%) [4]: 5% and 10% | Population Mitotic Cells (%) [4]: 69% and 50% | Population Normal (%) [4]: 94% and 97% | Population Pyknosed Nuclei (%) [4]: 15% and 18% | Population Tubulin-Different-Phenotype (%) [4]: 19% and 55% | Population Apoptotic (%) [5]: 85% and 57% | Population Fragmented Nuclei (%) [5]: 21% and 36% | Population Healthy Nuclei (%) [5]: 61% and 53% | Population Hoechst High Intensity Objects (%) [5]: 3% and 5% | Population Membrane Permeable-Phenotype (%) [5]: 4% | Population Mitochondria Different-Phenotype (%) [5]: 4% | Population Mitotic Cells (%) [5]: 15% and 42% | Population Normal (%) [5]: 96% and 94% | Population Pyknosed Nuclei (%) [5]: 16% and 10% | Population Tubulin-Different-Phenotype (%) [5]: 24% and 44% | Population Apoptotic (%) [6]: 73% and 30% | Population Fragmented Nuclei (%) [6]: 22% and 35% | Population Healthy Nuclei (%) [6]: 65% and 50% | Population Hoechst High Intensity Objects (%) [6]: 3% | Population Membrane Permeable-Phenotype (%) [6]: 0% and 4% | Population Mitochondria Different-Phenotype (%) [6]: 3% and 6% | Population Mitotic Cells (%) [6]: 26% and 69% | Population Normal (%) [6]: 96% | Population Pyknosed Nuclei (%) [6]: 12% and 14% | Population Tubulin-Different-Phenotype (%) [6]: 28% and 53%

S=c1[nH]nc(-c2cccs2)n1-c1ccccc1
Population Apoptotic (%) [1]: 10.45% and 27.27% | Population Fragmented Nuclei (%) [1]: 8.13% and 2.86% | Population Healthy Nuclei (%) [1]: 59.81% and 84.57% | Population Hoechst High Intensity Objects (%) [1]: 0% | Population Membrane Permeable-Phenotype (%) [1]: 2.4% and 4.05% | Population Mitochondria Different-Phenotype (%) [1]: 10.4% and 6.76% | Population Mitotic Cells (%) [1]: 89.55% and 72.73% | Population Normal (%) [1]: 100% | Population Pyknosed Nuclei (%) [1]: 32.06% and 12.57% | Population Tubulin-Different-Phenotype (%) [1]: 13.6% and 28.38% | Total Cell Count [1]: 209 and 175 | Population Apoptotic (%) [2]: 17.07% and 26.67% | Population Healthy Nuclei (%) [2]: 62.62% and 78.84% | Population Hoechst High Intensity Objects (%) [2]: 0% | Population Membrane Permeable-Phenotype (%) [2]: 5.97% and 4.03% | Population Mitochondria Different-Phenotype (%) [2]: 8.21% and 11.41% | Population Mitotic Cells (%) [2]: 82.93% and 73.33% | Population Normal (%) [2]: 100% | Population Pyknosed Nuclei (%) [2]: 19.16% and 15.87% | Population Tubulin-Different-Phenotype (%) [2]: 14.18% and 20.13% | Total Cell Count [2]: 214 and 189 | Population Fragmented Nuclei (%) [3]: 7.76% and 4% | Population Healthy Nuclei (%) [3]: 78.88% and 84% | Population Hoechst High Intensity Objects (%) [3]: 0% | Population Membrane Permeable-Phenotype (%) [3]: 3.28% and 2.04% | Population Mitochondria Different-Phenotype (%) [3]: 4.92% and 4.76% | Population Mitotic Cells (%) [3]: 93.55% and 76.19% | Population Normal (%) [3]: 100% | Population Pyknosed Nuclei (%) [3]: 13.36% and 12% | Population Tubulin-Different-Phenotype (%) [3]: 8.2% and 19.05% | Total Cell Count [3]: 232 and 175 | Population Apoptotic (%) [4]: 16.22% and 35.71% | Population Fragmented Nuclei (%) [4]: 14.71% and 5.24% | Population Healthy Nuclei (%) [4]: 69.75% and 80.1% | Population Hoechst High Intensity Objects (%) [4]: 0% | Population Membrane Permeable-Phenotype (%) [4]: 3.61% and 5.88% | Population Mitochondria Different-Phenotype (%) [4]: 4.22% and 5.23% | Population Mitotic Cells (%) [4]: 83.78% and 64.29% | Population Normal (%) [4]: 100% | Population Pyknosed Nuclei (%) [4]: 15.55% and 14.66% | Population Tubulin-Different-Phenotype (%) [4]: 11.45% and 16.99% | Total Cell Count [4]: 238 and 191 | Population Apoptotic (%) [5]: 8.33% and 10.53% | Population Fragmented Nuclei (%) [5]: 8.8% and 5.49% | Population Healthy Nuclei (%) [5]: 86.4% and 84.07% | Population Hoechst High Intensity Objects (%) [5]: 0% | Population Membrane Permeable-Phenotype (%) [5]: 0.93% and 1.96% | Population Mitochondria Different-Phenotype (%) [5]: 10.19% and 2.61% | Population Mitotic Cells (%) [5]: 91.67% and 89.47% | Population Normal (%) [5]: 100% | Population Pyknosed Nuclei (%) [5]: 4.8% and 10.44% | Total Cell Count [5]: 250 and 182 | Population Apoptotic (%) [6]: 11.76% and 33.33% | Population Fragmented Nuclei (%) [6]: 10.61% and 5.58% | Population Healthy Nuclei (%) [6]: 82.45% and 88.32% | Population Hoechst High Intensity Objects (%) [6]: 0% | Population Membrane Permeable-Phenotype (%) [6]: 0% and 2.3% | Population Mitochondria Different-Phenotype (%) [6]: 9.9% and 4.02% | Population Mitotic Cells (%) [6]: 88.24% and 66.67% | Population Normal (%) [6]: 100% | Population Pyknosed Nuclei (%) [6]: 6.94% and 6.09% | Total Cell Count [6]: 245 and 197
